Screens from PubChem.
The list is not random: actives were taken first. Their share in the collection is about 3.7%.
AHR activator: AHR activators, primary screen, cell-based, luminescence, luciferase reporter, human | Aryl hydrocarbon receptor (Homo sapiens), P35869 | AHR-responsive luciferase reporter cells | activation, % at 5 µM | 320,000 tested, 2.5% active; in the data active = activation above about 47%;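 note: 0% = vehicle wells and 100% = reference agonist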
SR-BI uptake up: activators of SR-BI mediated DiI-HDL uptake, primary screen, ldlA[mSR-BI] CHO cells, DiI fluorescence; 3 h; 100 = double the neutral-control signal; activation, % at 12.5 µM; 320,000 tested, 0.096% active; AID 504775, 2011;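 active = mean replicate activation of at least 60% and every replicate at or above 60%; inconclusive = mean or all-replicate condition met, but not both; inactive = mean below 60% and not all replicates reaching 60%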;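 note: 0% = median plate neutral-control signal and 100% = twice that signal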
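Test system: SR-BI-overexpressing, LDLR-lacking CHO cells; Also added: labelled HDL, 10 µg/mL; Measured by: bottom-read cell fluorescence after medium removal, ex 550/em 595 nm; Timing: 3 h uptake period with compound, 37 °C; Buffer or medium: F12, 0.5% BSA, 25 mM HEPES; Doses: single compound concentration, delivered by pin transfer.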
GAA850 FXN act: FXN promoter activators, primary screen, cell-based, luciferase luminescence, HEK293 lucGAA850; HEK293 lucGAA850 FXN promoter luciferase reporter, 24 h; percent of 10 µM SAHA response; activation, % at 6 µM; 360,000 tested, 0.56% active;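 active = activation above the average of all compounds screened plus 3 SD, cutoff fixed separately per campaign, cut at about 7.5% in these data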;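 note: 0% = DMSO wells and 100% = 10 µM SAHA wells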
JMJD2C inh: inhibitors of GASC-1 histone demethylase, primary screen, biochemical, fluorescence, DELFIA europium; AID 2099, 2009; inhibition, % at 2.35 µM; Lysine-specific demethylase 4C (Homo sapiens), Q9H3R0; GST-JMJD2C(1-420) H3K9me3 demethylation; 330,000 tested, 0.069% active;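 active = more than half of a compound's replicate wells show inhibition beyond 50%, single wells judged on their own value; inconclusive = some, but no more than half, of replicates pass 50% inhibition; inactive = no replicate passes 50% inhibition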;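 note: signal counts dimethyl H3K9 product captured on neutravidin plate; 0% = median of DMSO wells and 100% = 0.3 times that DMSO median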
Target sequence (Q9H3R0 1-420 limits assumed): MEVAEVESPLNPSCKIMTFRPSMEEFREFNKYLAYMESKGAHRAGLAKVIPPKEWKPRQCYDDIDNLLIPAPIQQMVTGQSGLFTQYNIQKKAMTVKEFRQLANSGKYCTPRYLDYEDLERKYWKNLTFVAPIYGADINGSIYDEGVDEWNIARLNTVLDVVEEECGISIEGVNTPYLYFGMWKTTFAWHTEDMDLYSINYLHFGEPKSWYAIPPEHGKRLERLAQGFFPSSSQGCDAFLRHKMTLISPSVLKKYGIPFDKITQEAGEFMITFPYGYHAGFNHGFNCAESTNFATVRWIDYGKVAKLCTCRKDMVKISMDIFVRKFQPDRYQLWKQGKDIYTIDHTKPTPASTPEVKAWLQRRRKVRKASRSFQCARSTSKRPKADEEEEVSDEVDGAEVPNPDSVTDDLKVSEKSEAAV
SR-BI HDL uptake: inhibitors of SR-BI mediated HDL lipid uptake, primary screen, ldlA[mSR-BI] cells, fluorescence, single point; inhibition, % at 12.5 µM; ldlA[mSR-BI] CHO cells, DiI-HDL uptake fluorescence, 3 h; 320,000 tested, 0.96% active; AID 488896, 2010; Scavenger receptor class B member 1 (Mus musculus), Q61009;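 active = mean replicate inhibition of at least 70% and a set share of replicates each scoring 70 or more; inconclusive = meets just one of the two criteria; inactive = fails both criteria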;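 note: 0% = median of neutral control wells and 100% = median of positive control wells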
An asterisk follows results filed as active; i = inactive; ? = inconclusive; / = not tested or not shown.

SMILES | AHR activator | SR-BI uptake up | GAA850 FXN act | JMJD2C inh | SR-BI HDL uptake
O=C(Nc1oc2ccccc2c(=O)c1-c1ccc(Br)cc1)c1ccco1 | 1 | -4 | 1 | 35 | 4
O=C(Nc1cccnc1)c1ccc2snnc2c1 | 27 | 4 | 2 | -30 | -4
Cc1nnc2c(NCCc3ccccc3)nc3ccccc3n12 | 17 | -13 | -2 | -18 | 13
CC(=O)NC(c1ccccc1)c1nc(-c2cccc(F)c2)cs1 (stereo not drawn) | / | / | 4 | / | /
Oc1ccc(C=Nc2ccccc2-c2nc3ccccc3[nH]2)cc1 | 74* | -24 | 1 | 2 | 24
FC(F)(F)c1cc(-c2cccs2)nc(-n2cc(Br)cn2)n1 | 50* | -18 | 1 | 9 | 18
COc1ccc2cc(Br)ccc2c1CC(=O)NCCCN1CCOCC1 | -2 | 3 | 1 | 57* | -3
CCOC(=O)CSc1nc2c(cnn2-c2ccc(Cl)cc2)c(=O)[nH]1 | 5 | 18 | 0 | -10 | -18
O=C(O)Cc1ccc2oc(-c3ccccn3)nc2c1 | -3 | 19 | 1 | -15 | -19
O=C(NCCCN1CCOCC1)c1cc(-c2ccccc2)nc2ccccc12 | 3 | -15 | 0 | -2 | 15
CCOC(=O)C1CCN(C(=O)c2cc(COc3ccc(F)cc3F)on2)CC1 | 7 | 13 | 5 | 51 | -13
O=C(Nc1ccc2c(c1)OCO2)C(c1ccccc1)N1CCCCC1 (stereo not drawn) | 60* | -4 | -3 | 3 | 4
COc1ccc(C(F)(F)F)cc1N/C=C/c1nnnn1-c1ccc2ccccc2c1 | -1 | 6 | -1 | -7 | -6
COc1cccc(/C=N/Nc2nc(Nc3ccc([N+](=O)[O-])cc3)nc(N3CCCC3)n2)c1O | 47* | -87 | -3 | -4 | 87*
CCCCn1nc2cc(C(=O)NC3CCc4ccccc43)ccc2c1OCC (stereo not drawn) | 14 | -77 | -2 | 8 | 77*
COc1ccc(OCCCn2cc(/C=C3/C(=N)N4C=C(C)SC4=NC3=O)c3ccccc32)cc1 | 19 | -47 | 2 | -1 | 47
COc1cc(NC(=O)COc2cccc3c2OC(C)(C)C3)cc(OC)c1OC | -1 | -88 | 0 | 6 | 88*
COc1ccc2[nH]cc(CCNC(=O)c3ccc4ccccc4n3)c2c1 | 71* | 1 | 1 | -15 | -1
CC(=O)Nc1ccc(-c2ccnc3c2CC(C)(C(=O)Nc2cccc(OC(F)(F)F)c2)O3)cc1 (stereo not drawn) | / | / | 0 | / | /
Cc1ccsc1C(=O)OCC(=O)NCc1ccccc1 | 0 | -8 | 4 | -11 | 8
O=C(NN1CCOCC1)c1cccc(Br)c1 | -2 | / | 0 | -25 | /
Cc1ccc(C(=O)Nc2cccc(S(=O)(=O)N3CCOCC3)c2)cc1[N+](=O)[O-] | 5 | -77 | -2 | 10 | 77*
Fc1ccc2[nH]c3c(NCCN4CCOCC4)ncnc3c2c1 | 75* | 9 | -1 | -2 | -9
CCOC(=O)N1CCN(C(=O)C2CCCN(S(=O)(=O)c3c(C)cc(C)cc3C)C2)CC1 (stereo not drawn) | 2 | -39 | 0 | 4 | 39
Cc1ccc2cccc(NC(=S)NC(=O)c3ccnn3C)c2n1 | 55* | -23 | 5 | 1 | 23
SMILES | AHR activator | SR-BI uptake up | GAA850 FXN act | JMJD2C inh | SR-BI HDL uptake
Cn1ncc([N+](=O)[O-])c1C(=O)N/N=C/c1c[nH]c2ccccc12 | 70* | 10 | 3 | -6 | -10
Cc1cc(C)c2ccc3c(C)c(C)nc3c2[nH]1 | 68* | -10 | 1 | / | 10
O=C(N/N=C/c1cc(Cl)cc([N+](=O)[O-])c1O)c1ccc2c(c1)OCO2 | 9 | -124 | 2 | 8 | 124*
CCCn1c(N)c(C(=O)CSc2nc3ccccc3n2CCC#N)c(=O)n(C)c1=O | 53* | 22 | 1 | i | -22
COc1ccc(C(=O)NC2CC3CCCC(C2)N3Cc2ccccc2)cc1OC (stereo not drawn) | 0 | -17 | 0 | -23 | 17
C=CCn1c(O)c(C2=c3ccccc3=NC2=O)s/c1=N/c1nccs1 | 59* | -15 | -1 | -2 | 13
Cc1ccc(C2=NN(S(C)(=O)=O)C(c3ccc4c(c3)OCO4)C2)cc1 (stereo not drawn) | 18 | -3 | 5 | -2 | 3
CSc1cccc(NS(=O)(=O)c2cc(Br)cnc2N)c1 | -1 | ? | 0 | -7 | -188
Cc1nc2nc(-c3ccc(Cl)cc3)nn2c(C)c1Cl | 53* | / | / | 9 | /
Cc1cc(-n2c(SCC(=O)NCCC3=CCCCC3)nc3n[nH]c(C)c3c2=N)ccc1Cl | 53* | -15 | -4 | 7 | 15
Nc1c(C(=O)N/N=C/c2cccnc2)cnn1-c1ccccc1 | 51* | 16 | 1 | -4 | -16
CS(=O)(=O)Nc1ccc(C(=O)Nc2ccc(S(=O)(=O)N3CCCCC3)cc2)cc1 | / | 14 | 2 | -6 | -14
O=S(=O)(Nc1nc2ccccc2nc1Cl)c1cccc(C(F)(F)F)c1 | 6 | / | 1 | -4 | /
COc1ccc(NC(=O)CSc2n[nH]c(CNc3cccc(C)c3)n2)cc1 | 3 | / | 0 | / | /
Cc1ccc(C(C)C)c(OCC(=O)NNCC(=O)Nc2cccc(F)c2)c1 | 3 | -28 | 1 | -1 | 28
CC(C)C(NC(=O)OCc1ccccc1)C(=O)N1CCOCCOCCOCC1 (stereo not drawn) | 6 | -1 | 0 | -4 | 1
CCc1ccc2oc(-c3ccc(OC)cc3)cc(=Nc3c(C)n(C)n(-c4ccccc4)c3=O)c2c1 | 57* | -60 | 0 | -8 | 60
Cc1cc2cc3c(cc2nc1SCC(=O)OC(C)C)OCO3 | / | -78 | 0 | -22 | 78*
Cc1nn(-c2ccccc2)c(N2CCCC2)c1/C=N/Nc1ccc(S(=O)(=O)Nc2ccccc2)cc1[N+](=O)[O-] | 0 | -125 | -2 | 0 | 125*
CCCOc1ccc(-c2nc(OC)c3ccccc3n2)cc1 | 77* | -11 | 4 | 4 | 11
Cc1cc(C)cc(OCc2ccc(C(=O)NN)o2)c1 | 79* | -18 | 0 | 17 | 18
NC(=S)n1[nH]c(-c2ccc([N+](=O)[O-])cc2)c(N=Nc2cccc([N+](=O)[O-])c2)c1=O | / | -87 | 2 | -2 | 87*
COC(=O)c1cc(NC(=O)CN(c2ccccc2OC)S(=O)(=O)c2ccccc2)ccc1Cl | 4 | -45 | -3 | 12 | 45
O=C(COc1ccc(Cl)cc1Cl)N1CCCN(C(=O)COc2ccc(Cl)cc2Cl)CC1 | 4 | -85 | 0 | -4 | 85*
O/N=C/c1ccc2ccccc2n1 | 3 | 82* | 0 | -8 | -82
CCc1noc(C)c1C(=O)Nc1nc(-c2ccc(Cl)cc2Cl)c(C)s1 | 14 | -75 | 0 | 58 | 75*
CCOC(=O)c1sc(NC(=O)C(C)Sc2nc(N)cc(=O)[nH]2)nc1C (stereo not drawn) | -2 | 6 | 2 | -3 | -6
O=[N+]([O-])c1cccc(-c2ccc(/C=N/NC(=S)Nc3cccc(F)c3)o2)c1 | 49* | -72 | 2 | -6 | ?
CCOc1cc(/C=C/C(=O)OCC(=O)NC2CCS(=O)(=O)C2)ccc1OCc1ccccc1 (stereo not drawn) | 0 | -73 | 0 | -11 | 73*
